CRFR2-BP ag: agonists of CRF-BP/CRF-R2 complex, primary screen, cell-based, HEK293, calcium dye fluorescence, uHTS; CRF-binding protein / CRF receptor 2 complex (human); calcium dye fluorescence (FLIPR); percent of saturating CRF peptide response; activation, % at 13.2 µM; 350,000 tested, 0.46% active; AID 588473, 2011;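 active means activation of at least 50%, plus an integration ratio under a set limit after plate pattern correction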
TMEM16A act: TMEM16A chloride channel activators or potentiators, primary screen, cell-based, HTS | Anoctamin-1 (Mus musculus), Q8BHY3 | HEK293 TMEM16A/YFP-H148Q/I152L, iodide quench fluorescence; stronger effect = lower value | B-score at 10 µM | 340,000 tested, 0.3% active | AID 623877, 2012;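 active means fluorescence-ratio B-score plate-corrected deviation score at least 3 library SD below zero, with starting fluorescence score within 5 deviations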;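 further: channel opened by trigger with iodide after compound preincubation; score built on the fluorescence ratio of max minus min over baseline; more negative score means more quench and so TMEM16A activation or potentiation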
CRFBP-R2 block: antagonists of CRF-BP/CRF-R2 complex, primary screen, cell-based, HEK293, calcium dye fluorescence, uHTS; CRF-induced calcium fluorescence; inhibition, % at 11.8 µM; 350,000 tested, 0.59% active;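 active means inhibition of the ligand-induced calcium signal above about 50% at the single tested concentration, limit read from the data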
TAAR1 antagonist: human TAAR1 antagonists, primary screen, Fluo-8 calcium fluorescence, CHO RD-HGA16 cells; antagonist; inhibition, % at 3 µM; 360,000 tested, 1.5% active; AID 624466, 2012;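 active means inhibition above a per-plate cutoff, the mean inhibition of test compounds on that plate plus 3 SD, cut at about 49% in these data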
Target sequence (Q96RJ0 whole entry, looked up): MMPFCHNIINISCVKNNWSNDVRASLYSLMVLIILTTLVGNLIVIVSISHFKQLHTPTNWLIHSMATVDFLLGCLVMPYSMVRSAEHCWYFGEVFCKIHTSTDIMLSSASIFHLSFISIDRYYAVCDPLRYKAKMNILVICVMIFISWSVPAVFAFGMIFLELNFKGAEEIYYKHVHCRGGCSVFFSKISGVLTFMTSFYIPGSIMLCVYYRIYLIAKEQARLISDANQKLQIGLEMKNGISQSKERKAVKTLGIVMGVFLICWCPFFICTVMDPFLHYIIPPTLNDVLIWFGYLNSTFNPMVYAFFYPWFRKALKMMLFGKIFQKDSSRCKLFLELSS
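Material: CHO RD-HGA16 cells bearing hTAAR1; compound dosing: one-point dosing, 3 µM nominal final; schedule: dye loading 75 min at 37 °C, then 30 min room temperature; measured by: calcium fluorescence with Fluo-8; control set: vehicle and agonist controls; replication: n of 1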
TMEM16A inh: TMEM16A chloride channel inhibitors, primary screen, cell-based, HTS; 310,000 tested, 1.2% active; Anoctamin-1 (Mus musculus), Q8BHY3; normalized B-score (activity score, 25-100; higher = stronger inhibition) at 10 µM; HEK293 TMEM16A/YFP iodide influx fluorescence, ionomycin;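 active means ratio plate-corrected score three or more library SD toward inhibition, starting fluorescence score within five deviations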;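 further: score derived from kinetic fluorescence span divided by baseline fluorescence per well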
TAAR1 ag: human TAAR1 agonists, primary screen, Fluo-8 calcium fluorescence, CHO RD-HGA16 cells | Trace amine-associated receptor 1 (Homo sapiens), Q96RJ0 | vehicle wells 0%, saturating PEA agonist 100% | activation, % at 3 µM | 360,000 tested, 0.99% active;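 active means activation above the mean activation of all test compounds in the run plus 3 SD, cut at about 38% in these data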
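Assay system – CHO-derived RD-HGA16 cells with stable Gα16 and human TAAR1 · Compound dosing – one-point dosing at 3 µM (nominal) · Incubation – 17-24 h seeding, 75 min 37 °C dye, 30 min RT · Measured by – kinetic Fluo-8 calcium fluorescence · Control set – DMSO vehicle as 0%, PEA at EC100 as 100% · Repeats – single well for each compound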
Each line names hits and unclear results; the compound was inactive in the other large screens. Hits are enriched below; roughly 3.9% of the tested compounds scored in any of these assays.

CN(C(=O)COC(=O)c1nn(C)c(=O)c2ccccc12)c1c(N)n(Cc2ccccc2)c(=O)[nH]c1=O	none
O=c1c2cc(Cl)ccc2nc(-c2ccccc2)n1O	none
COCc1nnc(NC(=O)CSc2ccc(C)cc2)s1	none
CC1CCN(S(=O)(=O)c2nnc(NC(=O)c3cccc(Cl)c3)s2)CC1	CRFBP-R2 block 59.5
CC1CCCCC12NC(=O)N(CC(=O)OCC(=O)NC(=O)c1ccccc1)C2=O (stereo not given)	none (no result: TMEM16A inh)
CCC[C@H](CN[C@@H](CNC)[C@H](C)CC)NCCc1cc(C(F)(F)F)cc(C(F)(F)F)c1	none
Cc1nn(C)c(C)c1NS(=O)(=O)c1c(C)n[nH]c1C	none (no result: TMEM16A inh)
COC(=O)c1ccc(CSc2nc3c(c(=O)n2-c2ccc(Br)cc2)SCC3)o1	CRFBP-R2 block 61
COc1ccc2sc(N(CCCN(C)C)C(=O)c3ccc(S(=O)(=O)N4CCCc5ccccc54)cc3)nc2c1	none
CC(=O)NC1=NC(=O)/C(=C/c2cc(C)n(-c3ccc(NC(C)=O)cc3)c2C)S1	none
CC(CN1C(C)CCCC1C)OC(=O)c1ccccc1F (stereo not given)	none
C=CCOc1ccccc1CNn1nnnc1N	none
Cc1ccc(CNS(=O)(=O)c2c(C)[nH]c(=O)[nH]c2=O)cc1	none
CCOC(=O)C1CCN(C(=O)c2n[nH]c(=O)c3ccccc23)CC1	CRFBP-R2 block 91.5
CCCCCn1c(=NC(=O)c2cccnc2)c(C#N)cc2c(=O)n3cccc(C)c3nc21	CRFR2-BP ag 63
CC(=O)c1c(C(C)=O)c(C)n(-c2cccc([N+](=O)[O-])c2)c1C	none
COc1cc(C(=O)NCC(c2cccs2)N2CCc3ccccc32)cc(OC)c1OC (stereo not given)	none
COc1cc(NC(=O)NCCN2CCN(c3ccc(Cl)cc3)CC2)ccc1C	TAAR1 ag 48
CC(=O)c1ccccc1NC(=O)Cn1c(=O)cnc2ccccc21	CRFBP-R2 block 72
CCN(C[C@H]1N[C@@](CC)(C(=O)OC)[C@H]2C(=O)N(Cc3ccccc3)C(=O)[C@@H]12)C(=O)c1ccc(F)cc1	none (no result: TMEM16A act, TMEM16A inh)
Cc1cc(C(=O)CSc2nnc(CCC(N)=O)n2C)c(C)n1C1CC1	none (no result: TMEM16A inh)
COc1ccc(/C=C2/C(=O)N(c3c(F)c(F)c(F)c(F)c3F)N=C2C)cc1	TAAR1 ag 42
Cc1ccc(-c2cc(-c3ccccc3Cl)[nH]n2)c(O)c1	none
CCCCCNC(=O)C(c1ccc(-c2ccccc2)cc1)n1c(=O)c(-c2cc3ccccc3[nH]2)nc2ccccc21 (stereo not given)	none (no result: CRFR2-BP ag, TMEM16A act, CRFBP-R2 block, TMEM16A inh)
O=c1cc(C(F)(F)F)nc(SC/C=C/c2ccccc2)[nH]1	TMEM16A inh 100 (no result: TAAR1 antagonist, TAAR1 ag)
CCN1CCCC1CNS(=O)(=O)c1ccc(Cl)c(C(F)(F)F)c1 (stereo not given)	none
Cc1ccc(C)c(NS(=O)(=O)c2ccc(NC(=O)CSc3ccc(Cl)cc3)cc2)c1	none
O=C(Nc1ccc(Oc2ccccc2)cc1)C1CCN(c2c3c(nc4ncnn24)CCC3)CC1	TAAR1 antagonist 57
COc1ccc(S(=O)(=O)N2CCOCC2)cc1NC(=O)CCc1cc(OC)c(OC)c(OC)c1	none (no result: TMEM16A inh)
C=CCn1c(SCc2ccc(C(=O)Nc3nccs3)cc2)nnc1-c1ccc(C)c(Cl)c1	TAAR1 antagonist 65, TMEM16A inh 25
COc1cc(CCC(=O)Nc2ccc(S(=O)(=O)N3CCCC3)cc2)cc(OC)c1OC	none (no result: TMEM16A inh)
Nc1nc2n(n1)C(c1cccc(Br)c1)CC(c1ccc(F)cc1)N2 (stereo not given)	CRFR2-BP ag 54
Cc1ccccc1-n1c(O)c(/C=C/C=Nc2ccccc2)c(=O)[nH]c1=O	CRFR2-BP ag 81.4
O=C(O)c1cccc(S(=O)(=O)Nc2ccccc2Oc2ccccc2)c1	none (no result: TMEM16A act, TMEM16A inh)
CCOc1ccc(CN(C)CC(=O)Nc2cccc(S(=O)(=O)N(C)c3ccccc3)c2)cc1	none
COc1ccc2c(c1)CCc1c(C(=O)NCCc3ccc(OC)c(OC)c3)noc1-2	TAAR1 antagonist 49
CN(C)/C=C/C(=O)c1ccc(-c2ccc(Cl)cc2Cl)o1	none
COc1cc(C(=S)N2CCOCC2)ccc1OC(=O)c1cc(OC)c(OC)c(OC)c1	none
COCCNC(=S)N1CCc2cc(OC)c(OC)cc2C1COc1cc(C)cc(C)c1 (stereo not given)	CRFBP-R2 block 86.4
Cc1ccc(C)c(-c2cc(C(=O)Nc3nccs3)c3ccccc3n2)c1	TAAR1 antagonist 51
Cc1ccc(C(=O)CSc2cc(C)nc(SCC(=O)c3ccccc3)n2)cc1	TAAR1 antagonist 54
CCN(CC)CCCN(Cc1cc2cc3c(cc2[nH]c1=O)OCO3)C(=S)Nc1ccccc1	none
CCN(CC)S(=O)(=O)c1ccc(OC(C)C)c(NC(=O)c2c3c(nc4ccccc24)CCN(Cc2ccccc2)C3)c1	TAAR1 antagonist 55
O=C(CCCC1=NS(=O)(=O)c2ccccc2N1)N1CCN(c2ccccc2)CC1	none
CN(C)c1ccc(/C=C2\C(=N)N3N=C(CC(=O)N4CCCC4)SC3=NC2=O)cc1Br	none
Cc1ccc2c(CC(=O)NCC(=O)Nc3c(C)cccc3C)coc2c1	CRFBP-R2 block 50
CCCCC[C@@H](C)N1C[C@@H](COCc2ccccc2)Oc2cc(N3CCC[C@H]3C(N)=O)ccc2S1(=O)=O	none (no result: CRFR2-BP ag, TMEM16A act, CRFBP-R2 block, TMEM16A inh)
C[n+]1cc(C(=O)N2CCCCC2)ccc1/C=C/c1c[nH]c2ccccc12	CRFR2-BP ag 79
OC[C@@H]1CN(Cc2ccc3c(c2)OCO3)C[C@H](n2cnc3c(NC4CC4)ncnc32)O1	none (no result: CRFR2-BP ag, TMEM16A act, CRFBP-R2 block, TMEM16A inh)
C#CCOCCOCCOCCNc1nc(N2CCN(C(=O)[C@H](CCCCN)n3cc([C@@H](N)C(C)CC)nn3)CC2)nc(N2CCN(C(=O)[C@H](Cc3cc4ccccc4[nH]3)n3cc([C@@H](N)CC(C)C)nn3)CC2)n1 (stereo not given in full)	TMEM16A act -18.4 (no result: TAAR1 antagonist, TAAR1 ag)
COc1ccccc1C1SCCN1S(=O)(=O)c1cccc(C(F)(F)F)c1 (stereo not given)	none
Oc1ccc(C[C@H]2CNCCN2CCc2cc(C(F)(F)F)cc(C(F)(F)F)c2)cc1	none
CCCCCCCCC(c1nc2cc(C)c(C)cc2[nH]1)n1c(=O)c(-c2ccccc2Br)nc2ccccc21 (stereo not given)	none (no result: CRFR2-BP ag, TMEM16A act, CRFBP-R2 block, TMEM16A inh)
COC(=O)c1c(C)[nH]c(O)c1C=Nc1ccc(Oc2ccccc2)cc1	CRFR2-BP ag 59
CCOc1ccc(NC(=S)N(Cc2ccc(N(C)C)cc2)Cc2ccco2)cc1	CRFBP-R2 block 77 (no result: TAAR1 antagonist, TAAR1 ag)
COc1cc(C2C(C#N)=C(N)Oc3cc(N(C)C)ccc32)cc2c1OCO2 (stereo not given)	CRFR2-BP ag 158
O=[N+]([O-])c1ccc(S(=O)(=O)N(CCCN2CCOCC2)Cc2cccs2)cc1	none
Nc1ccc(/C=C/C(=O)c2cccs2)cc1	CRFR2-BP ag 103, TMEM16A act -5.7
Cc1nn(C2CC(O)C(O)C(CO)O2)c(=O)[nH]c1=O (stereo not given)	none (no result: TMEM16A inh)

Screening data deposited in PubChem by several laboratories.
